Reference: ChEMBL document CHEMBL4038269, “Design, synthesis and evaluation of novel feruloyl-donepezil hybrids as potential multitarget drugs for the treatment of Alzheimer's disease” (Eur J Med Chem, 2017)
pEC50, pIC50: −log10 of the molar value. Active and inactive are the calls of the source.

Columns and labels:
Mus musculus [1] = test: In vivo inhibition of COX-1 activity in carrageenan-induced Swiss mouse serum at 100 umol/kg, po pretreated for 1 hr followed by carrageenan challenge after 3 hrs by ELISA relative to control; type: functional
Outline: (§1)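 Male Swiss mice given oral drug (100 µmol/kg) or vehicle 1 h before intraplantar carrageenan (legend: 400 µg/paw). At 3 h, animals anaesthetised with chloral hydrate and cardiac blood taken. Serum separated (1500 rpm, 20 min) and frozen at -70 °C. COX-1, COX-2 and 5-LOX measured by specific sandwich ELISA at 450 nm. Expressed as % enzymatic activity, mean ± SEM, n=8.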

[2] = Metal chelating activity assessed as compound-Fe3+ complex formation at 75 uM after 30 mins by UV-Vis spectrophotometric method; type: functional
Outline: (§2)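 UV-Vis spectra in ethanol of compound at 75 µM alone or after 30 min incubation with CuSO4, FeSO4, FeCl3 or ZnCl2 (150 µM). Absorption maxima recorded.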

[3] = Antioxidant activity assessed as DPPH radical scavenging activity measured after 30 mins; type: functional
Outline: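 DPPH scavenging: compound at 12.5, 25, 50 and 100 µM in ethanol (4 mL) mixed with 1 mL of 0.5 mM DPPH in ethanol. Shaken 30 min at room temperature, absorbance read at 517 nm. % inhibition = (A control − A sample)/A control × 100. Run in triplicate; EC50 obtained by linear regression of mean values.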

Mus musculus [4] = test: Antiinflammatory activity in formalin-induced nociception Swiss mouse model assessed as reduction in time spent licking formalin injected hind paw during inflammatory phase at 100 umol/kg, po pretreated for 1 hr followed by formalin challenge measured after 20 to 30 mins; type: functional, organism-based
Outline: (§3)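 Male Swiss mice (22-28 g), n=8 per group, given oral vehicle (saline + DMSO 2%) or 100 µmol/kg 1 h before formalin (5% in 0.9% saline, 20 µl) into the right hind paw sub-plantar region. Morphine 39 µmol/kg i.p. was given 30 min before. Paw-licking time recorded at 0–5 min (neurogenic phase) and 20–30 min (inflammatory phase).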

SH-SY5Y [5] = test: Antioxidant activity in human SH-SY5Y cells assessed as reduction in H2O2-induced reactive oxygen species formation at 40 uM measured after 24 hrs by DCFH-DA probe based fluorescence assay relative to control; type: functional; parameters: scale not given: the % may be the effect or the level left
[6] = Cytotoxicity against human SH-SY5Y cells assessed as reduction in cell viability at 40 uM after 24 hrs by MTT assay relative to control; type: cell-based; conditions: read-out: INH
Outline: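 SH-SY5Y cells seeded at 2 x 10^4 cells/well, grown 24 h, then exposed to compound 1.25–40 µM for 24 h at 37 °C. MTT (5 mg/mL in PBS) added for 2 h and formazan dissolved in isopropanol. Read at 570 nm, reference 690 nm. Viability loss reported as percent at the top concentration, 40 µM.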

Acetylcholinesterase = Acetylcholinesterase (Electrophorus electricus, UniProt O42275); test: Inhibition of Electrophorus electricus AChE using acetylthiocholine iodide as substrate pretreated for 10 mins followed by substrate addition measured at 12 secs interval for 5 mins by Ellman's method
Mus musculus [7] = test: Antinociceptive activity in carrageenan-induced Swiss mouse model of mechanical hyperalgesia at 100 umol/kg, po pretreated for 1 hr followed by carrageenan challenge measured at 3 hrs post dose by Von Frey filament assay; type: functional, organism-based
Outline: (§4)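 Male Swiss mice (n=8) dosed orally with 100 µmol/kg or vehicle 1 h before intraplantar carrageenan (100 µg/paw). Mechanical threshold measured by up-and-down Von Frey method after 60 min acclimation on a wire screen. Started at 0.4 g filament, ≥6 trials at 10 s intervals, about 4 s per application. Reported as mean threshold in grams ± SEM.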

[8] = Metal chelating activity assessed as absorption maximum for compound-Cu2+ complex formation at 75 uM after 30 mins by UV-Vis spectrophotometric method (reference value: 237.2 nanometer); type: functional; outline: as §2
Mus musculus [9] = test: Antinociceptive activity in carrageenan-induced Swiss mouse model of mechanical hyperalgesia at 100 umol/kg, po pretreated for 1 hr followed by carrageenan challenge measured at 3 hrs to 7 hrs post dose by Von Frey filament assay; type: functional, organism-based; outline: as §4
Mus musculus [10] = test: Anti-inflammatory activity in Swiss mouse model of LPS-induced peritonitis assessed as inhibition of leukocyte migration at 100 umol/kg, po pretreated for 30 mins followed by LPS challenge measured after 4 hrs by Neubauer chamber method; type: functional, organism-based
Outline: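 Adult male Swiss mice (22-28 g), n=8 per group, dosed orally with 100 µmol/kg or vehicle (saline + DMSO 2%). 30 min later E. coli 026:B6 LPS, 100 µg/kg i.p. in sterile saline. Killed at 4 h by halothane overdose. Peritoneum lavaged with 10 ml PBS containing 0.5% sodium citrate. Total leukocytes counted in a Neubauer chamber, expressed as cells per cavity, mean ± SEM.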

[11] = Metal chelating activity assessed as absorption maximum for compound-Fe2+ complex formation at 75 uM after 30 mins by UV-Vis spectrophotometric method (reference value: 237.2 nanometer); type: functional; outline: as §2
SH-SY5Y [12] = test: Antioxidant activity in human SH-SY5Y cells assessed as reduction in H2O2-induced reactive oxygen species formation at 10 uM measured after 24 hrs by DCFH-DA probe based fluorescence assay; type: functional, cell-based
Mus musculus [13] = test: In vivo inhibition of COX-2 activity in carrageenan-induced Swiss mouse serum at 100 umol/kg, po pretreated for 1 hr followed by carrageenan challenge after 3 hrs by ELISA relative to control; type: functional; outline: as §1
SH-SY5Y [14] = test: Antioxidant activity in human SH-SY5Y cells assessed as increase in GSH level at 20 uM after 24 hrs by MCB probe based assay relative to control; type: functional
Outline: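 SH-SY5Y cells (DMEM, 10% FBS, 37 °C, 5% CO2) seeded at 2 x 10^4 cells/well and grown 24 h. Treated with 20 µM compound for 3-24 h. Then 50 µM monochlorobimane in PBS for 30 min at 37 °C. GSH fluorescence read at ex 360/em 465 nm, as % of control cells. Mean ± SD of three independent experiments.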

SH-SY5Y [15] = test: Pro-oxidant activity in human SH-SY5Y cells assessed as increase in H2O2-induced reactive oxygen species formation at 20 to 40 uM pretreated for 24 hrs followed by H2O2 addition by DCFH-DA probe based fluorescence assay; type: ADME, cell-based
Mus musculus [16] = test: Neurotoxicity in Swiss mouse assessed as induction of motor impairment at 100 umol/kg, po measured after 1 hr by open filed test; type: toxicity, organism-based; conditions: in vivo
Outline: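 Male Swiss mice (n=8) given vehicle or compound orally 1 h before open-field test. Crossings of the central four and peripheral 12 squares counted separately.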

Mus musculus [17] = test: Anti-inflammatory activity in Swiss mouse assessed as reduction in carrageenan-induced paw edema at 100 umol/kg, po pretreated for 1 hr followed by carrageenan challenge after 3 hrs by plethysmometer; type: functional, organism-based
Outline: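 Adult male Swiss mice (22-28 g), fasted overnight, given vehicle (DMSO 2% in sterile saline) or 100 µmol/kg orally 1 h before intraplantar carrageenan. Methods give 400 µg/20 µl and n=10 per group; figure legend gives 100 µg/paw and n=8. Right hind paw volume read by plethysmometer at 1, 3 and 5 h. Reported as change in µL from basal volume, mean ± SEM.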

[18] = Metal chelating activity assessed as absorption maximum for compound-Zn2+ complex formation at 75 uM after 30 mins by UV-Vis spectrophotometric method; type: functional; outline: as §2
Cholinesterase = Cholinesterase (Equus caballus, UniProt P81908); test: Inhibition of equine serum BuChE using butyrylthiocholine iodide as substrate pretreated for 10 mins followed by substrate addition measured at 12 secs interval for 5 mins by Ellman's method
Outline: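 Ellman assay in 0.1 M sodium phosphate pH 7.4, enzyme 0.5 U/mL, DTNB 10 mM; concentration series preincubated 10 min before butyrylthiocholine iodide ([…]); A412 over 5 min at 12 s intervals. IC50 from fitted concentration-response curves, geometric mean of independent experiments, each in triplicate; DMSO ≤0.2% final.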

SH-SY5Y [19] = test: Antioxidant activity in human SH-SY5Y cells assessed as reduction in H2O2-induced reactive oxygen species formation measured after 24 hrs by DCFH-DA probe based fluorescence assay; type: functional, cell-based; conditions: for IC50: sh-sy5y; for pIC50: Homo sapiens, SH-SY5Y, 24 h, read-out: IC50
Mus musculus [20] = test: Antiinflammatory activity in formalin-induced nociception Swiss mouse model assessed as reduction in time spent licking formalin injected hind paw during neurogenic phase at 100 umol/kg, po pretreated for 1 hr followed by formalin challenge measured up to 5 mins; type: functional, organism-based; outline: as §3
[21] = target: Cholinesterase (Equus caballus) (UniProt P81908); test: Inhibition of equine serum BuChE at 30 uM using butyrylthiocholine iodide as substrate pretreated for 10 mins followed by substrate addition measured at 12 secs interval for 5 mins by Ellman's method relative to control
[22] = target: Acetylcholinesterase (Electrophorus electricus) (UniProt O42275); test: Inhibition of Electrophorus electricus AChE at 30 uM using acetylthiocholine iodide as substrate pretreated for 10 mins followed by substrate addition measured at 12 secs interval for 5 mins by Ellman's method relative to control
Outline: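 Enzyme (0.5 U/mL) with DTNB (10 mM) in 0.1 M sodium phosphate pH 7.4; compound at 30 μM preincubated 10 min, then acetylthiocholine or butyrylthiocholine iodide added ([…]); A412 read every 12 s for 5 min. Velocity as percent of vehicle control; means and pooled SD from 2-4 experiments in triplicate. DMSO ≤0.2% final.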

Sequence of Acetylcholinesterase (O42275 whole entry): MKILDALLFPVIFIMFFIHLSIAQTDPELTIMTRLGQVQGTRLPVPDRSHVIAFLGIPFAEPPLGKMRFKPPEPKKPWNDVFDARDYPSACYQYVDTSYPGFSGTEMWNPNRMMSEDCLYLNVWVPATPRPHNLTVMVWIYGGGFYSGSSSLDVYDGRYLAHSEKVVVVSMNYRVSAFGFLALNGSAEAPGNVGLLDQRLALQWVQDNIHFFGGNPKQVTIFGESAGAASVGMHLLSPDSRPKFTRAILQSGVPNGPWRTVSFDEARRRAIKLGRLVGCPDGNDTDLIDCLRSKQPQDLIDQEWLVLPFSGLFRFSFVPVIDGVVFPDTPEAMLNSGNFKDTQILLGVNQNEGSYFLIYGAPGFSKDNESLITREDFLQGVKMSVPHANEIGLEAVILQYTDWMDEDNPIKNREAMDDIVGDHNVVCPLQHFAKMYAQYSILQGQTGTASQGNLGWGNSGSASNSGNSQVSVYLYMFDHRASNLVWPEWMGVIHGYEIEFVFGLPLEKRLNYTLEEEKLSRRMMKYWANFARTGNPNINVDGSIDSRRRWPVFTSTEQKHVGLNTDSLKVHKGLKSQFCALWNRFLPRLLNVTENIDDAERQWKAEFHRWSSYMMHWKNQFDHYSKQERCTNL
Sequence of Acetylcholinesterase (Electrophorus electricus) (O42275 24-633 limits assumed): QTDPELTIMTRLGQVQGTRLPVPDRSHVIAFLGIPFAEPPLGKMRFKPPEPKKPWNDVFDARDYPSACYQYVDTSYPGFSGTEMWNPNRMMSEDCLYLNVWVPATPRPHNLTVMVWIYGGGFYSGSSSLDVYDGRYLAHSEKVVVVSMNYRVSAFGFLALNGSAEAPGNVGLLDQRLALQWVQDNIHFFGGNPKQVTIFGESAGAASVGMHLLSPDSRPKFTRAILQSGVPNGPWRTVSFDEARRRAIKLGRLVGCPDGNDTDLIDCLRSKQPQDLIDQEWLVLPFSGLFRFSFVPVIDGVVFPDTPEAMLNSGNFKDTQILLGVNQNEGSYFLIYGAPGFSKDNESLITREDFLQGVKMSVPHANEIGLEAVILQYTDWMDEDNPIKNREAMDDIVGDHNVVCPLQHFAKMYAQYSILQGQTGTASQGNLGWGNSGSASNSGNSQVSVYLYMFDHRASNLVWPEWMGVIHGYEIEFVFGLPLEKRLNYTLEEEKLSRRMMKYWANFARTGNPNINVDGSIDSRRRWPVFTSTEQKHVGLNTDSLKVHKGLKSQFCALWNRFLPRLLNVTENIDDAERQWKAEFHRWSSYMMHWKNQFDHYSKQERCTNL
Sequence of Cholinesterase (Equus caballus) (P81908 whole entry): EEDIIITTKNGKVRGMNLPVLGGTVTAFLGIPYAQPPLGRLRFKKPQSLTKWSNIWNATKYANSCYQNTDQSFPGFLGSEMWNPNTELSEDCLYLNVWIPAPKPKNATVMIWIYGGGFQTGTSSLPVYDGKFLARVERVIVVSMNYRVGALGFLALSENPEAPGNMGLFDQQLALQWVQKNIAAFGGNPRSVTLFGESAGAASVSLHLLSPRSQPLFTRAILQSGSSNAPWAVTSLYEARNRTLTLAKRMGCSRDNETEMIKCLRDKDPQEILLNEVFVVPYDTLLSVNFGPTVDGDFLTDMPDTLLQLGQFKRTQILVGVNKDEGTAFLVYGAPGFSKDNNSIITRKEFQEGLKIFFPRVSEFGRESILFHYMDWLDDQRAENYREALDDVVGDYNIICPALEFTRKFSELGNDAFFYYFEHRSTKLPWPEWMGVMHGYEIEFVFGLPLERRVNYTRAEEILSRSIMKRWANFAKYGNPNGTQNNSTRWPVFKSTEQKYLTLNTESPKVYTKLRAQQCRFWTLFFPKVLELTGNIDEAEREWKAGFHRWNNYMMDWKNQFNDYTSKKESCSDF
Sequence of Cholinesterase (P81908 whole entry): as above

COc1cc(/C=C/C(=O)OCC2CCN(Cc3ccc(Br)cc3)CC2)ccc1O
inhibition in vivo at 100 µmol/kg (Mus musculus [1]): 30% | Activity [2]: inactive | pEC50 [3]: 4.34 | Activity (Mus musculus [4]): Active | Activity (SH-SY5Y [5]): <50% | cytotoxicity at 24 h, 40 µM [6]: 28% | pIC50 (Acetylcholinesterase): < 4.52 | Activity (Mus musculus [7]): Active | Activity [8]: Active | Activity (Mus musculus [9]): Active | inhibition (Mus musculus [10]): Active | Activity [11]: Active | Activity (SH-SY5Y [12]): Active | inhibition in vivo at 100 µmol/kg (Mus musculus [13]): 60% | Activity (SH-SY5Y [14]): inactive | Activity (SH-SY5Y [15]): Toxic | Activity (Mus musculus [16]): Non-Toxic | Activity (Mus musculus [17]): Active | Activity [18]: inactive

COc1ccc(/C=C/C(=O)OCC2CCN(Cc3ccccc3)CC2)cc1O
pEC50 [3]: < 4.00 | pIC50 (Acetylcholinesterase): < 4.52

COc1ccc(/C=C/C(=O)OCC2CCN(Cc3ccc(Br)cc3)CC2)cc1O
pEC50 [3]: < 4.00 | pIC50 (Acetylcholinesterase): < 4.52

COc1cc(/C=C/C(=O)CC(=O)/C=C/c2ccc(O)c(OC)c2)ccc1O [CURCUMIN]
pIC50 (Cholinesterase): < 3.52

COc1ccc(/C=C/C(=O)OCC2CCN(Cc3ccc4c(c3)OCO4)CC2)cc1O
pEC50 [3]: < 4.00 | pIC50 (Acetylcholinesterase): < 4.52 | IC50 (SH-SY5Y [19]): Not Active

COc1ccc(/C=C/C(=O)OCC2CCN(Cc3ccc(Cl)cc3)CC2)cc1O
pEC50 [3]: 4.90 | pIC50 (Acetylcholinesterase): < 4.52

COc1cc2c(cc1OC)C(=O)C(CC1CCN(Cc3ccccc3)CC1)C2 (configuration not stated) [DONEPEZIL]
Activity (SH-SY5Y [5]): <50% | IC50 (SH-SY5Y [19]): Not Active

COc1ccc2c(c1)c(CC(=O)O)c(C)n2C(=O)c1ccc(Cl)cc1 [INDOMETHACIN]
inhibition in vivo at 100 µmol/kg (Mus musculus [1]): 50% | Activity (Mus musculus [20]): Active | Activity (Mus musculus [4]): Active | Activity (Mus musculus [7]): Active | inhibition in vivo at 100 µmol/kg (Mus musculus [13]): 42% | Activity (Mus musculus [17]): Active

Cc1c(C)c2c(c(C)c1O)CCC(C)(C(=O)O)O2 (configuration not stated) [TROLOX]
pEC50 [3]: 5.31

COc1cc(/C=C/C(=O)OCC2CCN(Cc3ccc(Cl)cc3)CC2)ccc1O
pEC50 [3]: 4.69 | pIC50 (Acetylcholinesterase): < 4.52

COc1cc(/C=C/C(=O)OCC2CCN(Cc3ccc([N+](=O)[O-])cc3)CC2)ccc1O
Activity [2]: inactive | pEC50 [3]: 4.33 | inhibition [21]: 4.3% | cytotoxicity at 24 h, 40 µM [6]: 9% | pIC50 (Acetylcholinesterase): 4.78 | inhibition [22]: 50% | Activity [8]: Active | Activity (SH-SY5Y [19]): Dose-dependent effect | pIC50 (SH-SY5Y [19]): 4.59 | Activity [11]: Active | fold change (FC) (SH-SY5Y [14]): 1.2 | Activity [18]: inactive

COc1ccc(CN2CCC(COC(=O)/C=C/c3ccc(OC)c(O)c3)CC2)cc1
pEC50 [3]: < 4.00 | pIC50 (Acetylcholinesterase): < 4.52

COc1cc(/C=C/C(=O)OCC2CCN(Cc3ccc(N4CCOCC4)cc3)CC2)ccc1O
pEC50 [3]: 4.13 | pIC50 (Acetylcholinesterase): < 4.52

COc1ccc(/C=C/C(=O)OCC2CCN(Cc3ccc([N+](=O)[O-])cc3)CC2)cc1O
pEC50 [3]: < 4.00 | pIC50 (Acetylcholinesterase): < 4.52

COc1ccc(/C=C/C(=O)O)cc1O [ISOFERULIC ACID]
pEC50 [3]: < 4.00

COc1ccc(/C=C/C(=O)OCC2CCN(Cc3ccc(N4CCOCC4)cc3)CC2)cc1O
pEC50 [3]: < 4.00 | pIC50 (Acetylcholinesterase): < 4.52

COc1cc(/C=C/C(=O)OCC2CCN(Cc3ccc4c(c3)OCO4)CC2)ccc1O
pEC50 [3]: < 4.00 | pIC50 (Acetylcholinesterase): < 4.52

COc1cc(/C=C/C(=O)O)ccc1O [FERULATE]
pEC50 [3]: 4.45 | pIC50 (SH-SY5Y [19]): 4.93

COc1ccc(CN2CCC(COC(=O)/C=C/c3ccc(O)c(OC)c3)CC2)cc1
pEC50 [3]: 4.11 | pIC50 (Acetylcholinesterase): < 4.52
